In brackets after ≈: the same amount, converted by molar mass. Several values for one entry are separate records, joined by “and”; a condition that tells them apart may be missing. Identical values can stand only once.
Key:
[1] = Mean residence time after po dose in rat; type: ADME, organism-based; details: in vivo
Procedure, shortened: (§1)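 Rats (n = 4/group) received 5 mg/kg either iv as a slow jugular bolus or po by gavage. The terminal-phase rate constant gave t1/2 and AUC extrapolated to infinity. F compares oral with iv AUC.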

[2] = test system: Rattus norvegicus; assay: rate pressure product in a rat model of reperfusion after 60 min at 50 mg/kg dose; type: functional
[3] = Clearance after intravenous dose in rat; details: in vivo, CL
[4] = test system: Rattus norvegicus; assay: Clearance after intravenous dose in rat; details: in vivo
[5] = test system: Rattus norvegicus; assay: rate pressure product in a rat model of reperfusion after 5 min at 3 mg/kg dose; type: functional
[6] = Oral bioavailability in rat; type: ADME, organism-based; details: in vivo; procedure, shortened: as §1
[7] = test system: Rattus norvegicus; assay: mean arterial pressure in a rat model of ischemia after 15 min at 50 mg/kg dose; type: functional, Artery
[8] = test system: Rattus norvegicus; assay: rate pressure product in a rat model of reperfusion after 120 min at 50 mg/kg dose; type: functional
[9] = test system: Rattus norvegicus; assay: heart rate in a rat model of reperfusion after 5 min at 50 mg/kg dose; type: functional
[10] = test system: Canis familiaris; assay: Cmax value after po dose in dog; details: in vivo
[11] = test system: Rattus norvegicus; assay: Cmax value after po dose in rat; type: ADME, organism-based; parameters: route oral; details: in vivo; procedure, shortened: as §1
[12] = test system: Rattus norvegicus; assay: mean arterial pressure in a rat model of reperfusion after 180 min at 3 mg/kg dose; type: functional, Artery
[13] = test system: Rattus norvegicus; assay: mean arterial pressure in a rat model of reperfusion after 5 min at 3 mg/kg dose; type: functional, Artery
[14] = test system: Rattus norvegicus; assay: heart rate pressure in a rat model of reperfusion after 60 min at 3 mg/kg dose; type: functional
[15] = test system: Rattus norvegicus; assay: rate pressure product in a rat model of reperfusion after 5 min at 50 mg/kg dose; type: functional
[16] = test system: Rattus norvegicus; assay: heart rate in a rat model of ischemia immediately prior to the occlusion at 3 mg/kg dose; type: functional
[17] = test system: Rattus norvegicus; assay: heart rate in a rat model of ischemia after 15 min at 3 mg/kg dose; type: functional
[18] = test system: Rattus norvegicus; assay: rate pressure product in a rat model of reperfusion after 180 min at 50 mg/kg dose; type: functional
[19] = test system: JY; assay: Inhibition of JY8 cell adhesion process (The assay was run with 1% fetal bovine serum); type: functional, cell-based; details: Homo sapiens, JY-8
Procedure, shortened: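 JY-8 cells […] in the presence of 1% fetal bovine serum. Six concentrations from 6.4 × 10^-9 to 2 × 10^-5 were run in duplicate. IC50 is the mean of repeat measurements, with the range given.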

[20] = test system: Canis familiaris; assay: Mean residence time after po dose in dog; details: in vivo
[21] = test system: Rattus norvegicus; assay: heart rate in a rat model of reperfusion after 180 min at 50 mg/kg dose
[22] = test system: Rattus norvegicus; assay: mean arterial pressure in a rat model of reperfusion after 120 min at 3 mg/kg dose; type: functional, Artery
[23] = test system: Rattus norvegicus; assay: heart rate in a rat model of ischemia immediately prior to the occlusion at 50 mg/kg dose; type: functional
[24] = test system: Rattus norvegicus; assay: rate pressure product in a rat model of ischemia immediately prior to the occlusion at 50 mg/kg dose; type: functional
[25] = test system: Rattus norvegicus; assay: mean arterial pressure in a rat model of ischemia immediately prior to the occlusion at 50 mg/kg dose; type: functional, Artery
[26] = test system: Rattus norvegicus; assay: rate pressure product in a rat model of ischemia after 15 min at 3 mg/kg dose; type: functional
[27] = test system: Rattus norvegicus; assay: mean arterial pressure in a rat model of reperfusion after 60 min at 50 mg/kg dose; type: functional, Artery
[28] = test system: Rattus norvegicus; assay: Half life period after intravenous dose in rat; type: ADME, organism-based; details: in vivo; procedure, shortened: as §1
[29] = test system: Rattus norvegicus; assay: rate pressure product in a rat model of ischemia immediately prior to the occlusion at 3 mg/kg dose; type: functional
[30] = test system: Rattus norvegicus; assay: heart rate in a rat model of ischemia after 15 min at 50 mg/kg dose; type: functional
[31] = test system: Rattus norvegicus; assay: rate pressure product in a rat model of reperfusion after 60 min at 3 mg/kg dose; type: functional
[32] = test system: Rattus norvegicus; assay: mean arterial pressure in a rat model of ischemia immediately prior to the occlusion at 3 mg/kg dose; type: functional, Artery
[33] = test system: Rattus norvegicus; assay: mean arterial pressure in a rat model of reperfusion after 5 min at 50 mg/kg dose; type: functional, Artery
[34] = test system: Rattus norvegicus; assay: rate pressure product in a rat model of reperfusion after 120 min at 3 mg/kg dose; type: functional
[35] = test system: Rattus norvegicus; assay: heart rate pressure in a rat model of reperfusion after 120 min at 3 mg/kg dose; type: functional
[36] = test system: Rattus norvegicus; assay: heart rate pressure in a rat model of reperfusion after 5 min at 3 mg/kg dose; type: functional
[37] = test system: Rattus norvegicus; assay: mean arterial pressure in a rat model of reperfusion after 180 min at 50 mg/kg dose; type: functional, Artery
[38] = test system: Rattus norvegicus; assay: heart rate in a rat model of reperfusion after 60 min at 50 mg/kg dose; type: functional
[39] = test system: Rattus norvegicus; assay: rate pressure product in a rat model of ischemia after 15 min at 50 mg/kg dose; type: functional
[40] = test system: Rattus norvegicus; assay: rate pressure product in a rat model of reperfusion after 180 min at 3 mg/kg dose; type: functional
[41] = test system: Rattus norvegicus; assay: mean arterial pressure in a rat model of reperfusion after 120 min at 50 mg/kg dose; type: functional, Artery
[42] = test system: Rattus norvegicus; assay: heart rate pressure in a rat model of reperfusion after 180 min at 3 mg/kg dose; type: functional
[43] = test system: Rattus norvegicus; assay: mean arterial pressure in a rat model of reperfusion after 60 min at 3 mg/kg dose; type: functional, Artery
[44] = test system: Rattus norvegicus; assay: mean arterial pressure in a rat model of ischemia after 15 min at 3 mg/kg dose; type: functional, Artery
[45] = target: Intercellular adhesion molecule (ICAM-1), Integrin alpha-L/beta-2 (Homo sapiens, UniProt P05107+P20701); assay: Ability to antagonise the Leukocyte function-associated Antigen-1/ Intracellular Adhesion molecule-1 interaction (LFA-1/ICAM-1); type: functional
Intercellular adhesion molecule (ICAM-1), Integrin alpha-L/beta-2, sequence (P20701 whole entry, the tested form may be a part): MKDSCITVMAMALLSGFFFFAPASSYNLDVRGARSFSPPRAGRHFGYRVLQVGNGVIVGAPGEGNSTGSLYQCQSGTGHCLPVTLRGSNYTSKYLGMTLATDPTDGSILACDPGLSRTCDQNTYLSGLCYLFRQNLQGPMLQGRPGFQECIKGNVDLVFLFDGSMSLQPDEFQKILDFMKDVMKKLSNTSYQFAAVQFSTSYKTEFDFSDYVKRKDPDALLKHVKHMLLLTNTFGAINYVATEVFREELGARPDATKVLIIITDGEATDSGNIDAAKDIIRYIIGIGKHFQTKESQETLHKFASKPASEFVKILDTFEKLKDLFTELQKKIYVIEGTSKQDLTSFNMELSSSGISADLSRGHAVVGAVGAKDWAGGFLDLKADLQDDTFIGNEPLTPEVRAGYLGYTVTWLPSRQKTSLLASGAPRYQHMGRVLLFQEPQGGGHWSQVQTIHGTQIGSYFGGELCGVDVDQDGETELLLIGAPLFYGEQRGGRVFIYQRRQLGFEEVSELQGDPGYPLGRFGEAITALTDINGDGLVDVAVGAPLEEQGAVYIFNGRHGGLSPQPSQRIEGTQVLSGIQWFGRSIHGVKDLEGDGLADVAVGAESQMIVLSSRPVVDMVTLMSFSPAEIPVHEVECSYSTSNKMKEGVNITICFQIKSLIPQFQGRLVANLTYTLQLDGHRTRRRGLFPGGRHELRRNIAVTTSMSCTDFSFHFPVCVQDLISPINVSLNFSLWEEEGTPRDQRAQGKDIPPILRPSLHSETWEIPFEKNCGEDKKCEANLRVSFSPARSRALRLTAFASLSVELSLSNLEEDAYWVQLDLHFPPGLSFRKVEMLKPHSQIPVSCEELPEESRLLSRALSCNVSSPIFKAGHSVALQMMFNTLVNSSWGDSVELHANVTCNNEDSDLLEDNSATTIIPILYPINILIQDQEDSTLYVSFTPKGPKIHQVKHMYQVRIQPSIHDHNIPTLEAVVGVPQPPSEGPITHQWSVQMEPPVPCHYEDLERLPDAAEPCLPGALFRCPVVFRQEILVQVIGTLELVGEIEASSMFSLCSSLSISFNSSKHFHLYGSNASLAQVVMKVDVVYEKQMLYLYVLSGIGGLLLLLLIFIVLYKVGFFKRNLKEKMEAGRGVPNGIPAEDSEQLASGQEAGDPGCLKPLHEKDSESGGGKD
Intercellular adhesion molecule (ICAM-1), Integrin alpha-L/beta-2, sequence (P05362 whole entry, further chain, the tested form may be a part): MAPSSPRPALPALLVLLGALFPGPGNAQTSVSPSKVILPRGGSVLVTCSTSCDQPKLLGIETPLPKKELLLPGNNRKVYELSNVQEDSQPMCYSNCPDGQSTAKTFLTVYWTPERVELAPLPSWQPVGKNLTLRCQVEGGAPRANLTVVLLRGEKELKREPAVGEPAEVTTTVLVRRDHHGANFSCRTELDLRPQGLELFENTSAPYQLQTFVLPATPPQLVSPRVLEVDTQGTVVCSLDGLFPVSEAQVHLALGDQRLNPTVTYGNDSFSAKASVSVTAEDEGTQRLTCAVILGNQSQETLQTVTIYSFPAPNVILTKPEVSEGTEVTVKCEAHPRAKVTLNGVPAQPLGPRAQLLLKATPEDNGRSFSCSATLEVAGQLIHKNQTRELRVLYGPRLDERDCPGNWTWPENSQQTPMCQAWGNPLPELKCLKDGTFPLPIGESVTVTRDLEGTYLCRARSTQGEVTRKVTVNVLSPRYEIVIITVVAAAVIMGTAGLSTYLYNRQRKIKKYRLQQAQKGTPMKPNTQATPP
Intercellular adhesion molecule (ICAM-1), Integrin alpha-L/beta-2, sequence (P05107 whole entry, the tested form may be a part): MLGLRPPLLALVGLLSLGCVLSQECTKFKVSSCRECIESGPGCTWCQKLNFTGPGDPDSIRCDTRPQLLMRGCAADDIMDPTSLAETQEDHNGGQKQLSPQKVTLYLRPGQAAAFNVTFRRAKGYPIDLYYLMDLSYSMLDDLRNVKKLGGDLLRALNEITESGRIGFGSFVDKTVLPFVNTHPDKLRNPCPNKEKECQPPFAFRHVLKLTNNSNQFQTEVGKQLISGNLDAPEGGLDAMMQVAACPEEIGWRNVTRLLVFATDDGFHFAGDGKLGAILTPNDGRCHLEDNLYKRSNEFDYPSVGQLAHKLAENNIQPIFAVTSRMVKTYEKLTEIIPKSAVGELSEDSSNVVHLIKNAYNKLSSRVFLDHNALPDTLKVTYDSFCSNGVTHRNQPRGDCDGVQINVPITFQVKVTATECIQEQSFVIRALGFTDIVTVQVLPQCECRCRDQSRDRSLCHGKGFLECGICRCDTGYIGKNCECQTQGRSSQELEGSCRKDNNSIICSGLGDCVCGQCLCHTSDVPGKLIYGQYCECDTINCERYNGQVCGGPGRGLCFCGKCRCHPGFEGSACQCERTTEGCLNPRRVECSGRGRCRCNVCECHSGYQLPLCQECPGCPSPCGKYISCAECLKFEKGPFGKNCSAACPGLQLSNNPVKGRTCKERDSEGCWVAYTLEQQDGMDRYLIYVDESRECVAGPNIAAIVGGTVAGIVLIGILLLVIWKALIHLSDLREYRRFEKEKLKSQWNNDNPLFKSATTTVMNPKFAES

[46] = test system: Rattus norvegicus; assay: heart rate in a rat model of reperfusion after 120 min at 50 mg/kg dose
[47] = Clearance after iv dose in rat; details: in vivo
[48] = Half life period after iv dose in rat; type: ADME, organism-based; details: in vivo; procedure, shortened: as §1
[49] = Water solubility
[50] = Clearance after iv dose
[51] = Cmax value after po dose; type: ADME, organism-based; parameters: route oral; details: in vivo
[52] = Percent oral bioavailability after po dose; type: ADME, organism-based; details: eutheria, in vivo

O=C(O)C1CCCN(C(=O)/C=C/c2ccc(Sc3ccc4c(c3)OCCO4)c(C(F)(F)F)c2)C1 (configuration not stated)
MRT [1]: 5 h | RPP [2]: 46700 mmHg beats min-1 | clearance [3]: 4.83 mL/min/kg | clearance [4]: 5.67 mL/min/kg | RPP [5]: 37500 mmHg beats min-1 | F [6]: 29% and 55% | MAP [7]: 105 mmHg | RPP [8]: 38100 mmHg beats min-1 | HR [9]: 382 beats min-1 | Cmax [10]: 3700 ng/mL | Cmax [11]: 1.5 ug m l-1 | MAP [12]: 95 mmHg | MAP [13]: 98 mmHg | HR [14]: 382 beats min-1 | RPP [15]: 40200 mmHg beats min-1 | HR [16]: 393 beats min-1 | HR [17]: 391 beats min-1 | RPP [18]: 32000 mmHg beats min-1 | IC50 [19]: 140 nM | MRT [20]: 5.7 h | HR [21]: 399 beats min-1 | MAP [22]: 85 mmHg | HR [23]: 419 beats min-1 | RPP [24]: 54000 mmHg beats min-1 | MAP [25]: 128 mmHg | RPP [26]: 41800 mmHg beats min-1 | MAP [27]: 118 mmHg | T1/2 [28]: 2.3 h and 5.7 h | RPP [29]: 46400 mmHg beats min-1 | HR [30]: 400 beats min-1 | RPP [31]: 38100 mmHg beats min-1 | MAP [32]: 118 mmHg | MAP [33]: 105 mmHg | RPP [34]: 31800 mmHg beats min-1 | HR [35]: 371 beats min-1 | HR [36]: 379 beats min-1 | MAP [37]: 80 mmHg | HR [38]: 396 beats min-1 | RPP [39]: 42700 mmHg beats min-1 | RPP [40]: 35100 mmHg beats min-1 | MAP [41]: 96 mmHg | HR [42]: 376 beats min-1 | MAP [43]: 99 mmHg | MAP [44]: 107 mmHg | IC50 [45]: 25 nM | HR [46]: 397 beats min-1

CC(C)c1ccccc1Sc1ccc(/C=C/C(=O)N2CCC(C(=O)O)CC2)cc1[N+](=O)[O-]
MRT [1]: 3.5 h | bioavailability [6]: 21% | Cmax [11]: 0.5 ug m l-1 | clearance [47]: 13.2 mL/min/kg | half-life [48]: 1.15 h | IC50 [19]: 165 nM | IC50 [45]: 31 nM

COC(=O)C1CN(C(=O)/C=C/c2ccc(Sc3ccccc3C(C)C)c([N+](=O)[O-])c2)CCN1C (configuration not stated)
IC50 [19]: 110 nM | IC50 [45]: 45 nM

O=C(O)C1CCN(C(=O)/C=C/c2ccc(Sc3ccc4c(c3)OCCO4)c(C(F)(F)F)c2)CC1
MRT [1]: 6.7 h | bioavailability [6]: 39% | Cmax [11]: 2.8 ug m l-1 | clearance [47]: 2 mL/min/kg | half-life [48]: 3.9 h | IC50 [19]: 150 nM | IC50 [45]: 30 nM

CC(=O)N1CCN(C(=O)/C=C/c2ccc(Sc3ccccc3C(C)C)c([N+](=O)[O-])c2)CC1C(=O)O (configuration not stated)
IC50 [45]: 680 nM

CC(C)c1ccccc1Sc1ccc(/C=C/C(=O)N2CCC3(CC2)OCCO3)cc1[N+](=O)[O-]
IC50 [45]: 55 nM

CNC(=O)N1CCN(C(=O)/C=C/c2ccc(Sc3ccccc3C(C)C)c([N+](=O)[O-])c2)CC1
IC50 [45]: 25 nM

CC(C)c1ccccc1Sc1ccc(/C=C/C(=O)N2CCNC(CO)C2)cc1[N+](=O)[O-] (configuration not stated)
bioavailability [6]: 0% | Cmax [11]: 0 ug m l-1 | clearance [47]: 53.3 mL/min/kg | half-life [48]: 1.9 h | Solubility [49]: 5 µg/mL (≈ 11.3 µM) | IC50 [45]: 280 nM

CC(=O)N1CCN(C(=O)/C=C/c2ccc(Sc3ccccc3C(C)C)c([N+](=O)[O-])c2)CC1 [A-286982]
clearance [50]: 45 mL/min/kg | Cmax [51]: 0 ug m l-1 | Solubility [49]: < 1 µg/mL | bioavailability [52]: 0%

CC(C)c1ccccc1Sc1ccc(/C=C/C(=O)N2CCNC(C(=O)N(C)C)C2)cc1[N+](=O)[O-] (configuration not stated)
IC50 [45]: 75 nM

COC(=O)C1CN(C(=O)/C=C/c2ccc(Sc3ccccc3C(C)C)c([N+](=O)[O-])c2)CCN1 (configuration not stated)
IC50 [19]: 98 nM | IC50 [45]: 60 nM

CC(C)c1ccccc1Sc1ccc(/C=C/C(=O)N2CCC(S(=O)(=O)O)CC2)cc1[N+](=O)[O-]
IC50 [45]: 90 nM

COC(=O)C1CNCCN1C(=O)/C=C/c1ccc(Sc2ccccc2C(C)C)c([N+](=O)[O-])c1 (configuration not stated)
IC50 [45]: 340 nM

COC(=O)N1CCN(C(=O)/C=C/c2ccc(Sc3ccccc3C(C)C)c([N+](=O)[O-])c2)C(C(=O)O)C1 (configuration not stated)
IC50 [45]: 130 nM

CC(C)c1ccccc1Sc1ccc(/C=C/C(=O)N2CCNCC2)cc1[N+](=O)[O-]
IC50 [45]: 450 nM

CC(C)c1ccccc1Sc1ccc(/C=C/C(=O)N2CCCC(C(=O)O)C2)cc1[N+](=O)[O-] (configuration not stated)
MRT [1]: 11.3 h | bioavailability [6]: 19% | Cmax [11]: 0.45 ug m l-1 | clearance [47]: 35 mL/min/kg | half-life [48]: 0.4 h | IC50 [19]: 90 nM | IC50 [45]: 30 nM

CC(C)c1ccccc1Sc1ccc(/C=C/C(=O)N2CCN(C(=O)c3ccncc3)CC2)cc1[N+](=O)[O-]
IC50 [19]: 20 nM | IC50 [45]: 66 nM

CC(C)c1ccccc1Sc1ccc(/C=C/C(=O)N2CCOC(c3nnn[nH]3)C2)cc1[N+](=O)[O-] (configuration not stated)
IC50 [19]: 2 nM | IC50 [45]: 20 nM

CC(C)c1ccccc1Sc1ccc(/C=C/C(=O)N2CCC(=O)CC2)cc1[N+](=O)[O-]
IC50 [19]: 240 nM | IC50 [45]: 60 nM

CC(C)c1ccccc1Sc1ccc(/C=C/C(=O)N2CCN(C)CC2)cc1[N+](=O)[O-]
IC50 [45]: 130 nM

CC(C)c1ccccc1Sc1ccc(/C=C/C(=O)N2CC=CC2C(=O)O)cc1C(F)(F)F (configuration not stated)
IC50 [45]: 130 nM

From ChEMBL document CHEMBL1134576, “Discovery of potent antagonists of leukocyte function-associated antigen-1/intercellular adhesion molecule-1 interaction. 3. Amide (C-ring) structure-activity relationship and improvement of overall properties of arylthio cinnamides” (J Med Chem, 2001)
